# Screens deposited in PubChem by The Scripps Research Institute Molecular Screening Center.
# OX1R antag-1 – antagonists of human orexin 1 receptor (OX1R); AID 485270; actives 1.8% (n = 330,000); OX1R-expressing cells, FRET antagonist read-out; O43613; inhibition, % at 6.6 µM; in the data active = inhibition mostly above about 38%, no sharp cut-off; inactive = mostly below about 40%;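 also: 0% = agonist challenge alone and 100% = reference antagonist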
# OX1R antag-2 – blocks the human orexin 1 receptor; inhibition, % at 5 µM; O43613; actives 0.43% (n = 330,000); AID 434989; CHO/OX1R cells, Fluo-8 calcium fluorescence, orexin A;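 active = inhibition above its plate's threshold, mean inhibition of all tested compounds on the plate plus 3 SD, cut at about 37% in these data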;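 also: 0% = orexin A challenge wells and 100% = SB-334867-A antagonist wells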
# CHO parental Ca – counter-screen: ATP calcium response change in parental CHO cells. AID 463079. inhibition, % at 5.6 µM. parental CHO-K1, ATP-induced calcium, Fluo-8 fluorescence. actives 0.63% (n = 330,000);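 active = inhibition above that plate's mean sample inhibition plus 3 SD, cut at about 26% in these data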;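 also: 0% = ATP-challenged DMSO wells and 100% = DMSO wells without ATP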
#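 Test system: untransfected parental CHO cell line; also added: ATP stimulus; dosing: 5.6 µM, single dose; signal: calcium-sensitive Fluo-8 fluorescence; measure: percent inhibition of ATP-evoked calcium rise, normalized to controls; benchmarks: low control ATP plus DMSO, high control DMSO only; replication: one well per compound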
# GPR7 antagonist – human neuropeptides B/W receptor 1 antagonism. GPR7-expressing cells, fluorescence antagonist assay. inhibition, % at 4.4 µM. P48145. actives 1.1% (n = 290,000); in the data active = inhibition above about 16%, passing the limit was not always enough;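 also: cells stimulated with the agonist NPW; 0% = agonist with vehicle and 100% = vehicle without agonist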
# Target sequence (P48145 whole entry, looked up): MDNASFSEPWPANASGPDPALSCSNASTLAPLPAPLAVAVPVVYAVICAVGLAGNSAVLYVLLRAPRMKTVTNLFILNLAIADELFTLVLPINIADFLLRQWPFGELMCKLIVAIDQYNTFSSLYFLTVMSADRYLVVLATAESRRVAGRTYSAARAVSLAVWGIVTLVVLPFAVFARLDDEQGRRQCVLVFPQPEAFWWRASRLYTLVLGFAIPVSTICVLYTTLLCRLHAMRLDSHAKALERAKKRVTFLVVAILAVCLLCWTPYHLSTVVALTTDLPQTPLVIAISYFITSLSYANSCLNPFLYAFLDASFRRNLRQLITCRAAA
# TAAR1 antagonist – human TAAR1 antagonism; Q96RJ0; CHO RD-HGA16 TAAR1, Fluo-8 calcium fluorescence, antagonist; inhibition, % at 3 µM; actives 1.5% (n = 360,000);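 active = inhibition above a per-plate cutoff, the mean inhibition of test compounds on that plate plus 3 SD, cut at about 49% in these data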;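 also: 0% = DMSO plus EC80 beta-PEA response and 100% = DMSO alone without agonist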
#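 Material: RD-HGA16 CHO cells with stable hTAAR1 and Gα16; Dosing: single nominal final test compound concentration of 3 µM; Schedule: seeding 17-24 h prior, 75-min 37 °C, 30-min RT dye loading; Detection: kinetic Fluo-8 calcium fluorescence measurement; Measure: % inhibition from peak post-agonist over basal fluorescence ratio; Benchmarks: vehicle and agonist controls.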
# TAAR1 agonist – agonists of human TAAR1; Q96RJ0; CHO RD-HGA16 TAAR1, Fluo-8 calcium fluorescence; vehicle wells 0%, saturating PEA agonist 100%; activation, % at 3 µM; actives 0.99% (n = 360,000); AID 624467;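 active = activation above the mean activation of all test compounds in the run plus 3 SD, cut at about 38% in these data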
#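 Assay system: CHO-derived RD-HGA16 cells with stable Gα16 and human TAAR1; timing: 17-24 h seeding, 75 min 37 °C dye, 30 min RT; read-out: % activation from peak over basal fluorescence ratio, DMSO-to-PEA scaled; measured by: kinetic Fluo-8 calcium fluorescence; benchmarks: low control DMSO, high control PEA (EC100); doses: 3 µM single concentration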
# OX1R Fluo8 conf – OX1R (human) antagonism, confirmed; shares compounds with OX1R antag-2; CHO/OX1R cells, orexin A calcium Fluo-8 fluorescence; inhibition, % at 5 µM; actives 38% (n = 1,100); AID 492963; in the data active = inhibition above about 29%;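 also: 0% = agonist challenge alone and 100% = reference antagonist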
# CHO Ca triplic – counter-screen: parental CHO calcium response change, triplicate | shares compounds with OX1R antag-2 | parental CHO-K1, ATP-induced calcium, Fluo-8 fluorescence | inhibition, % at 5.6 µM | actives 9.3% (n = 1,100) | AID 492965;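 active = inhibition above a per-plate limit, the mean inhibition of that plate's test compounds plus 3 SD, cut at about 25% in these data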;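 also: 0% = ATP challenge with DMSO and 100% = DMSO without ATP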
# Starred values were filed as active, the others as inactive; . = no result shown. A selection: hits, their analogues and other compounds. The true share with any hit is near 4.5%.
SMILES,OX1R antag-1,OX1R antag-2,CHO parental Ca,GPR7 antagonist,TAAR1 antagonist,TAAR1 agonist,OX1R Fluo8 conf,CHO Ca triplic
COc1ccc(NC(=O)c2cccc(NC(=O)c3ccccc3)c2)cc1,17,-12,-19,12,23,6,.,.
CNc1ccc(Cl)cc1S(=O)(=O)c1ccccc1[N+](=O)[O-],.,.,.,.,-57,-1,.,.
CC1CC(C)CN(C(=O)/C=C/c2ccc([N+](=O)[O-])s2)C1 (stereo unspecified),.,.,.,-10,20,-1,.,.
CN(C)S(=O)(=O)c1ccc(-c2csc(N/N=C/c3ccco3)n2)cc1,26,31,17,17,79*,30,70*,18
Cc1ccc(S(=O)(=O)N2CCOCC2)cc1NC(=O)COC(=O)CCc1c[nH]c2ccccc12,30,32,-9,.,36,13,-2,-14
Cc1ccc(NC(=O)c2ccc(Cl)c(S(=O)(=O)N3CCCCC3)c2)nc1,19,-12,-20,.,1,2,.,.
Cc1ccc(S(=O)(=O)N(C)CC(=O)Nc2ccccc2)cc1,14,-15,-6,8,-7,11,.,.
CCOc1ccc(CCN2C(=O)C(=O)N([C@@H](CC(C)C)CN3CCC[C@H]3CN3C(=O)C(=O)NC[C@@H]3Cc3ccccc3)C[C@@H]2Cc2ccccc2)cc1,.,.,.,.,-6,-1,.,.
Cc1cccc(N2CCN(C(=O)C3CCN(c4ncnc5c4nc4n5CCCCC4)CC3)CC2C)c1 (stereo unspecified),13,37,3,0,49*,13,1,-7
COc1ccc(CN2C[C@@H](CO)O[C@@H](n3cnc4c(NC5CC5)ncnc43)C2)cc1,.,.,.,.,-6,1,.,.
CC1=Nc2ccccc2/C1=C\c1nc(-c2ccc(C(F)(F)F)cc2)oc1O,9,40*,21,10,40,18,51*,54*
COc1cc(C)ccc1S(=O)(=O)NC(=O)C1(C)CCN1C(=O)c1ccc(C(F)(F)F)nc1C (stereo unspecified),.,.,.,.,-11,1,.,.
OCCCc1nc2ccccc2n1CCOc1ccccc1,24,-9,-6,-1,-9,3,.,.
Brc1ccccc1-n1nnc(-c2nccs2)n1,22,45,-12,-15,13,14,7,-8
CNC(C)C(=O)NC(C(=O)N1CCCC1C(=O)NNc1ccccc1)C(C)C (stereo unspecified),1,-7,-7,.,-8,3,.,.
Cc1ccsc1C(=O)OCC(=O)NCCNC(=O)COC(=O)c1sccc1C,22,-14,-16,.,-9,2,.,.
COc1ccc(C(=O)NNC(=O)C(=O)Nc2cccc3ccccc23)cc1,2,26,7,-5,-2,2,-1,-5
COc1ccc(COC(=O)c2cccc(S(=O)(=O)N3CCN(C(C)=O)CC3)c2)cc1,28,29,14,.,11,9,11,1
N=c1c(C(=O)NCC2CCCO2)cc2c(=O)n3ccccc3nc2n1C1CCCCC1 (stereo unspecified),53,-9,-5,-2,-15,0,.,.
O=C(c1nnsc1S(=O)(=O)c1ccc(Cl)cc1)N1CCOCC1,.,.,.,12,-15,3,.,.
O=S1(=O)CC(N2CCC(Cc3ccccc3)CC2)CN1CCc1ccccc1 (stereo unspecified),.,.,.,.,-15,13,.,.
O=C(CCNC(=O)c1ccc(Br)o1)NC1CCCC1,2,23,-5,9,8,5,7,-18
CCOC(=O)c1oc2ccc(S(=O)(=O)Nc3ccc4c(c3)n(C)c(=O)n4C)cc2c1C,25,47*,17,-22,4,8,-6,3
N#CCS(=O)(=O)c1cccc[n+]1[O-],.,.,.,.,-11,3,.,.
COc1ccccc1Nc1c([N+](=O)[O-])cncc1[N+](=O)[O-],57,2,-3,7,13,-1,.,.
CCn1c(SCC(=O)N2CCN(c3ccccc3)CC2)nc2c(c1=O)SC(C)C2 (stereo unspecified),10,-41,-3,-3,-38,-2,.,.
